The target in assay [1] is Delta-type opioid receptor (Rattus norvegicus, UniProt P33533). The assay can be described thus: Binding affinity for Opioid receptor delta 1 determined by displacing [3H]-DSLET from rat brain membrane binding sites.
In the next assay the target is Mu-type opioid receptor (Rattus norvegicus, UniProt P33535). Nature of the assay: Binding affinity for Opioid receptor mu 1 determined by displacing [3H]DAMGO from rat brain membrane binding sites.
For assay [2], the species on record is Mus musculus. The assay can be described thus: Compound was evaluated for its antagonist potency against delta agonist deltorphin I, by MVD assay(mouse vas deferens). The format is functional.
Assay [3] is filed under the species Mus musculus. The assay can be described thus: Compound was evaluated for its antagonist potency against delta agonist […] by MVD assay(mouse vas deferens). The format is functional.
The target in assay [4] is Kappa-type opioid receptor (Cavia porcellus, UniProt P41144). Nature of the assay: Binding affinity for Opioid receptor kappa 1 determined by displacement of [3H]U-69593 from guinea pig brain membranes. Details: species or system Membrane. The procedure, abridged:
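Guinea pig brain membranes incubated 2 h at 0 °C with 0.80 nM [3H]U69,593. IC50 taken from log dose-displacement curves; Ki by Cheng-Prusoff using Kd 2.9 nM.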
(In general: Displacement assays read how much labelled ligand stays bound in the presence of the test substance.)

The species named for assay [5] is Cavia porcellus. The assay can be described thus: Compound was evaluated for antagonist potency against mu receptor. agonist TAPP by GPI (guinea pig ileum) assay. The format is functional.
The species named for assay [6] is Cavia porcellus. Nature of the assay: Compound was evaluated for inhibition of electrically evoked contractions of the GPI (guinea pig ileum). The format is functional. The method, boiled down:
(§1)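 Inhibition of electrically evoked contractions of guinea pig ileum. Each preparation also run with a [Leu5]enkephalin standard dose-response curve, and test IC50 values normalised against it.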

The species named for assay [7] is Cavia porcellus. The assay can be described thus: Compound was evaluated for inhibition of electrically evoked contractions of the GPI (guinea pig ileum); PA=Partial agonist. The format is functional. The method, boiled down: as §1
For another assay, the species on record is Rattus norvegicus. Nature of the assay: Analgesic Potency of compound in Comparison with Morphine evaluated by rat tail flick test. The format is functional. A general note: Hot-plate and tail-flick tests time the reaction to a heat stimulus.

pIC50, pKi: −log10 of the molar value. Square brackets hold non-standard residues; d marks the D form. Peptide text beside a SMILES is read from it. NMeDmt = CN[C@@H](Cc1c(C)cc(O)cc1C)C(=O)O; Dmt = Cc1cc(O)cc(C)c1C[C@H](N)C(=O)O; Tic = O=C(O)[C@@H]1Cc2ccccc2CN1 Bounds are passed on as bounds.

We go through 5 compounds from ChEMBL document CHEMBL1132372, “The opioid mu agonist/delta antagonist DIPP-NH(2)[Psi] produces a potent analgesic effect, no physical dependence, and less tolerance than morphine in rats” (J Med Chem, 1999).

Sequence of Kappa-type opioid receptor (P41144 whole entry): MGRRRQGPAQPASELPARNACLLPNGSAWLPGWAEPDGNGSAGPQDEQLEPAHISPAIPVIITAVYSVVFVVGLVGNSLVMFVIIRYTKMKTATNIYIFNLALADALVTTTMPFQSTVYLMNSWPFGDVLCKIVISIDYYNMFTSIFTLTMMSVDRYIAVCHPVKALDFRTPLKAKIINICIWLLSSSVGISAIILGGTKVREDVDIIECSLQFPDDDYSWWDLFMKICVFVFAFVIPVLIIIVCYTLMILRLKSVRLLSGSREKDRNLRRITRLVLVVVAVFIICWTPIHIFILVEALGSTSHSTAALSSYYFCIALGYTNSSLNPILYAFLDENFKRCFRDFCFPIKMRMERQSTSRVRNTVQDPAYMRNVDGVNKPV
Sequence of Mu-type opioid receptor (P33535 whole entry): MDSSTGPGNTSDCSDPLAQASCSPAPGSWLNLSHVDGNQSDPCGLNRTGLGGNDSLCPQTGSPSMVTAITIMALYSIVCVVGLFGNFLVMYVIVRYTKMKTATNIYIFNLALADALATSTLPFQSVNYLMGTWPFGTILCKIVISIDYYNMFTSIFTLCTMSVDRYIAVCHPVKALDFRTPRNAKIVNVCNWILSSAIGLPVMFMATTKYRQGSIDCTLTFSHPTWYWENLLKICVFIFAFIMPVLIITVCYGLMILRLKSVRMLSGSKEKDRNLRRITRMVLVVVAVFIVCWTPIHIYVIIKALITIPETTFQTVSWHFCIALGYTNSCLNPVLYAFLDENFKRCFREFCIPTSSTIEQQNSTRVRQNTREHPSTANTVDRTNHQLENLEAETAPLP
Sequence of Delta-type opioid receptor (P33533 whole entry): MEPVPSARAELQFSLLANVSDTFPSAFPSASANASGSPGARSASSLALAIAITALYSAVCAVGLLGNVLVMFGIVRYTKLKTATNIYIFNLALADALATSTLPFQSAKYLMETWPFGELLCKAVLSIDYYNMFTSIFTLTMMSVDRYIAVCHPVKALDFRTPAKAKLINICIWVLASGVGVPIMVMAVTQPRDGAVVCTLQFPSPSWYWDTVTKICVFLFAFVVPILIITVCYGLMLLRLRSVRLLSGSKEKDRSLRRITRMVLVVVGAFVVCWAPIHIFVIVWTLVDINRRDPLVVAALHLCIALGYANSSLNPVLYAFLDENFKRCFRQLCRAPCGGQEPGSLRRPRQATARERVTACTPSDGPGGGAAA

Take `CN[C@@H](Cc1c(C)cc(O)cc1C)C(=O)N1Cc2ccccc2CC1CN[C@@H](Cc1ccccc1)C(=O)N[C@@H](Cc1ccccc1)C(N)=O` (stereo partly drawn): the pKi in assay [1] was 7.21; on Mu-type opioid receptor, 7.12; in assay [4], less than 6.00. In addition, the Ke in the assay listed under Mus musculus [2] is 54.4 nM; in the assay filed under Mus musculus [3], 22.1 nM; in the assay listed under Cavia porcellus [5] it was 64.5 nM.

On to `Cc1cc(O)cc(C)c1C[C@H](N)C(=O)N1Cc2ccccc2CC1CN[C@@H](Cc1ccccc1)C(=O)N[C@@H](Cc1ccccc1)C(N)=O` (stereo partly drawn), for which the pIC50 in the assay listed under Cavia porcellus [6] was 8.11. In addition, the Ke in the assay listed under Mus musculus [2] is recorded as 0.486 nM; in the assay filed under Mus musculus [3] it was 0.537 nM. For the same compound, in assay [4], the negative-log Ki (pKi) is less than 6.00.

Consider `Cc1cc(O)cc(C)c1C[C@H](N)C(=O)N1Cc2ccccc2C[C@H]1C(=O)N[C@@H](Cc1ccccc1)C(=O)N[C@@H](Cc1ccccc1)C(N)=O` (H-[Dmt][Tic]FF-NH2), for which the pKi in assay [4] was less than 6.00.

Regarding `CN[C@@H](Cc1c(C)cc(O)cc1C)C(=O)N1Cc2ccccc2C[C@H]1C(=O)N[C@@H](Cc1ccccc1)C(=O)N[C@@H](Cc1ccccc1)C(N)=O` (H-[NMeDmt][Tic]FF-NH2), the negative-log Ki (pKi) in [1] is 9.41; at Mu-type opioid receptor, 8.39; in assay [4], less than 6.00. The values for the Ke in the assay listed under Mus musculus [2] and in the assay filed under Mus musculus [3] were 0.233 nM and 0.235 nM, respectively. Besides, the IC50 result in the assay listed under Cavia porcellus [7] is “Partial agonist”.

In the assay filed under Rattus norvegicus, `CN1CC[C@]23c4c5ccc(O)c4O[C@H]2[C@@H](O)C=C[C@H]3[C@H]1C5` [MORPHINE] showed an ED50 of 0.11 µg.

A word on the pKi: it is the negative decadic logarithm of the Ki, by convention in mol/L. Lower therefore signals a large Ki. By pIC50 is commonly meant −log10 of the IC50, conventionally taken in molar units. A low value points to a high IC50.
